According to ChEMBL document CHEMBL4118034, “Orbicularisine: A Spiro-Indolothiazine Isolated from Gills of the Tropical Bivalve Codakia orbicularis” (J Nat Prod, 2017):
Active and inactive are the calls of the source. The rule behind the calls is not given here.

Tests used:
[1] = molecular target: CDK2/Cyclin A2 (Homo sapiens) (UniProt P24941+P20248); test: Inhibition of human CDK2/Cyclin A assessed as residual activity at 16 uM relative to control; assay type: protein-complex assay
Pseudomonas aeruginosa = test: Antibacterial activity against Pseudomonas aeruginosa ATCC […] at 2 to 256 ug/ml measured after 24 hrs; assay type: functional, organism-based
Method in brief: (§1)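 Stock: 2.7 mg compound in 100 µL DMSO, then diluted with 900 µL distilled water. Working solutions at 256, 128, 64, 32, 16, 8, 4 and 2 µg/mL; 20 µL of each went into 178 µL Mueller-Hinton broth. Inoculum: 2 µL overnight culture at 0.5 McFarland (1.5*10⁸ CFU/mL). Controls: DMSO–water growth and sterility. Incubation 24 h at 37 °C; wells scored by eye as clear or turbid.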

[2] = molecular target: Cyclin-dependent kinase 5/CDK5 activator 1 (Homo sapiens) (UniProt Q00535+Q15078); test: Inhibition of human CDK5/p25 assessed as residual activity at 16 uM relative to control; assay type: protein-complex assay
Sequence of Cyclin-dependent kinase 5/CDK5 activator 1 (Homo sapiens) (Q00535 whole entry): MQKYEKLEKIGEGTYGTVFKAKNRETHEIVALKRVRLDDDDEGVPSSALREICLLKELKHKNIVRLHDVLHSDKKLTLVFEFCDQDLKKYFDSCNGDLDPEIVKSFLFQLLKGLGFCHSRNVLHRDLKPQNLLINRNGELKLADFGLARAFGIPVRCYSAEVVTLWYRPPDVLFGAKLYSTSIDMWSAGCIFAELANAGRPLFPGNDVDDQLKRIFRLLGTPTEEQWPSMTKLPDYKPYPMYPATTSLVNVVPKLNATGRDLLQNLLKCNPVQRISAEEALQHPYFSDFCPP
Sequence of Cyclin-dependent kinase 5/CDK5 activator 1 (Homo sapiens) (Q15078 99-307 partner limits assumed): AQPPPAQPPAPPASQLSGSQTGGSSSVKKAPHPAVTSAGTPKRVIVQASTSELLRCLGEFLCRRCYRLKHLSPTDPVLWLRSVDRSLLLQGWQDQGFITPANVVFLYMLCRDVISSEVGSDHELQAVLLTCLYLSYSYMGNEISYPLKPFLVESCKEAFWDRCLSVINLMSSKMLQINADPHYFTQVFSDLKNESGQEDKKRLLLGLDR

[3] = molecular target: Receptor-interacting serine/threonine-protein kinase 3 (Homo sapiens) (UniProt Q9Y572); test: Inhibition of human RIPK3 assessed as residual activity at 16 uM relative to control
Sequence of Receptor-interacting serine/threonine-protein kinase 3 (Homo sapiens) (Q9Y572 whole entry, looked up): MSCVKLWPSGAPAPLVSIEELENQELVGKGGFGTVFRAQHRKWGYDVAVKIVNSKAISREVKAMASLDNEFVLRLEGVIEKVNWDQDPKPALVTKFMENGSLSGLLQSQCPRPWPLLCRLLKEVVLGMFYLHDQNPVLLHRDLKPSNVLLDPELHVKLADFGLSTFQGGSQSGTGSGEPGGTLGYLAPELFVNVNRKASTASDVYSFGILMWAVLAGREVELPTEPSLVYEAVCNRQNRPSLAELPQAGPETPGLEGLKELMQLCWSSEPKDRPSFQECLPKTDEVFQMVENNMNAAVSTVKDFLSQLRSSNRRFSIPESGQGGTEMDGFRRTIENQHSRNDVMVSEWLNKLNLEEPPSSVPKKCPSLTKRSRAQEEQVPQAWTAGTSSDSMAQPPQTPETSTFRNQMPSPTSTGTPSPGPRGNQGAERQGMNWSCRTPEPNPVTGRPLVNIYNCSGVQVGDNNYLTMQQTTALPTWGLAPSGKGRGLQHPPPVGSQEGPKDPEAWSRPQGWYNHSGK

Enterococcus faecalis = test: Antibacterial activity against Enterococcus faecalis ATCC 29212 at 2 to 256 ug/ml measured after 24 hrs; assay type: functional, organism-based; method in brief: as §1
Streptococcus pneumoniae = test: Antibacterial activity against Streptococcus pneumoniae ATCC 49619 at 2 to 256 ug/ml measured after 24 hrs; assay type: functional, organism-based; method in brief: as §1
Klebsiella pneumoniae = test: Antibacterial activity against Klebsiella pneumoniae ATCC 700603 at 2 to 256 ug/ml measured after 24 hrs; assay type: functional, organism-based; method in brief: as §1
Escherichia coli = test: Antibacterial activity against Escherichia coli ATCC 35218 at 2 to 256 ug/ml measured after 24 hrs; assay type: functional, organism-based; method in brief: as §1
[4] = molecular target: CDK9/cyclin T1 (Homo sapiens) (UniProt O60563+P50750); test: Inhibition of human CDK9/Cyclin T assessed as residual activity at 16 uM relative to control; assay type: protein-complex assay
[5] = molecular target: T1, Serine/threonine-protein kinase haspin (Homo sapiens) (UniProt Q8TF76); test: Inhibition of human haspin assessed as residual activity at 16 uM relative to control
T1 sequence (whole entry): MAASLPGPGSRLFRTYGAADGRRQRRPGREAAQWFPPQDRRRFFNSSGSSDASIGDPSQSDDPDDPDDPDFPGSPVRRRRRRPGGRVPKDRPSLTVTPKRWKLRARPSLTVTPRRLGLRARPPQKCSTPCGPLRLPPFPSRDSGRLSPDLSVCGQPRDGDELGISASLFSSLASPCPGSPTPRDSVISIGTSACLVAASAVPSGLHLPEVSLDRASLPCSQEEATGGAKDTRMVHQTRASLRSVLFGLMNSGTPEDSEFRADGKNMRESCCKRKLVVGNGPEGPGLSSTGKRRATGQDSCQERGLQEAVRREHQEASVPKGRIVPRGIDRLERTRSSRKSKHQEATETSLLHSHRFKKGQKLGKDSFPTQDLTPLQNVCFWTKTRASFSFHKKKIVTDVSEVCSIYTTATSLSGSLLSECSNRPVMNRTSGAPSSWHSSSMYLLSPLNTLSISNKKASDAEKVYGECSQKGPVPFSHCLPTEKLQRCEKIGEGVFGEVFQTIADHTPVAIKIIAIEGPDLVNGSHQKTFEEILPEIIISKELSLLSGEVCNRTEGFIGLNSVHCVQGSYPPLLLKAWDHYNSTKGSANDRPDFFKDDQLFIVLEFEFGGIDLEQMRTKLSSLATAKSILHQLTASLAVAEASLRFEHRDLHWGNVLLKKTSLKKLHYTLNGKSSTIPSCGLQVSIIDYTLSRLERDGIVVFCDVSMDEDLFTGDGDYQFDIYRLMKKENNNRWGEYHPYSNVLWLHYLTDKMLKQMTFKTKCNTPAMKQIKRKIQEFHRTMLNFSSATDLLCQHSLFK

[6] = molecular target: Aurora kinase B (Homo sapiens) (UniProt Q96GD4); test: Inhibition of human Aurora-B assessed as residual activity at 16 uM relative to control
Sequence of Aurora kinase B (Homo sapiens) (Q96GD4 whole entry): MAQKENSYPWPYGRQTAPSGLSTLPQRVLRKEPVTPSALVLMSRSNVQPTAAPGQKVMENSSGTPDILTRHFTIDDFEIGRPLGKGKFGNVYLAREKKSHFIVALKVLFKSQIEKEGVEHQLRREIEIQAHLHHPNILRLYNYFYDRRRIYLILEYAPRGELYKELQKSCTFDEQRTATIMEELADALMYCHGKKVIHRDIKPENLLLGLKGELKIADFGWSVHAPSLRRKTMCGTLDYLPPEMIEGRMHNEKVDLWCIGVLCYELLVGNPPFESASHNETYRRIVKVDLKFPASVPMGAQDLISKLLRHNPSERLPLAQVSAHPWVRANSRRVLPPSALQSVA

Leishmania donovani = test: Inhibition of Leishmania donovani TLK assessed as residual activity at 16 uM relative to control
[7] = molecular target: Serine/threonine-protein kinase pim-1 (Homo sapiens) (UniProt P11309); test: Inhibition of human Pim1 assessed as residual activity at 16 uM relative to control
Sequence of Serine/threonine-protein kinase pim-1 (Homo sapiens) (P11309 whole entry, looked up): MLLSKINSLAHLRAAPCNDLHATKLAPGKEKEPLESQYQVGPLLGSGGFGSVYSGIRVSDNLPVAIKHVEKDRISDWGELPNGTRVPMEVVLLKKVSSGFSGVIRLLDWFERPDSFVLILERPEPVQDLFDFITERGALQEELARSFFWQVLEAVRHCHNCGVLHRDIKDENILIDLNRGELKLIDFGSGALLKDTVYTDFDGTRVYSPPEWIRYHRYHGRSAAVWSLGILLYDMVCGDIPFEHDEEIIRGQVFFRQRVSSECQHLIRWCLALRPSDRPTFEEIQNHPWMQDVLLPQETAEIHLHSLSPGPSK

[8] = molecular target: Glycogen synthase kinase-3 (Sus scrofa) (UniProt B2LUN4+I6LNT8); test: Inhibition of pig GSK3 alpha/beta assessed as residual activity at 16 uM relative to control; assay type: protein assay
[9] = molecular target: T2, Putative casein kinase I (Leishmania major) (UniProt O96999); test: Inhibition of Leishmania major CK1 assessed as residual activity at 16 uM relative to control
T2 sequence (whole entry): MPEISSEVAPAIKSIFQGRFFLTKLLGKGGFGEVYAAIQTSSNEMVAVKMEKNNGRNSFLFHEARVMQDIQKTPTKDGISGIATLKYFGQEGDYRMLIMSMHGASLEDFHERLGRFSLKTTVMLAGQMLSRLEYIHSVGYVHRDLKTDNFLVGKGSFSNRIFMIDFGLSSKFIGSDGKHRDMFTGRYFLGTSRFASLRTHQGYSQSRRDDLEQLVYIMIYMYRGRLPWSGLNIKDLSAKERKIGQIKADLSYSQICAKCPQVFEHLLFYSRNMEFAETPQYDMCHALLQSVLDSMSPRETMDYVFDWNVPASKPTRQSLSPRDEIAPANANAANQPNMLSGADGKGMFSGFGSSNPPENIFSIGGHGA

[10] = molecular target: Dual specificity tyrosine-phosphorylation-regulated kinase 1A (Rattus norvegicus) (UniProt Q63470); test: Inhibition of rat DYRK1A assessed as residual activity at 16 uM relative to control
HCT-116 = test: Cytotoxicity against human HCT116 cells up to 100 uM; assay type: functional, cell-based
U-87 MG = test: Cytotoxicity against human U87MG cells up to 100 uM; assay type: functional, cell-based; conditions: U-87MG ATCC

Q: Which results are given for `O=C1OC2(C(=O)Nc3ccccc32)C2=C1NCCS2(=O)=O` (stereo not drawn)?
A: Activity [1]: > 60%; Activity (Pseudomonas aeruginosa): inactive; Activity [2]: > 60%; Activity [3]: > 60%; Activity (Enterococcus faecalis): inactive; Activity (Streptococcus pneumoniae): inactive; Activity (Klebsiella pneumoniae): inactive; Activity (Escherichia coli): inactive; Activity [4]: > 60%; Activity [5]: > 60%; Activity [6]: > 60%; Activity (Leishmania donovani): > 60%; Activity [7]: > 60%; Activity [8]: > 60%; Activity [9]: > 60%; Activity [10]: > 60%; Activity (HCT-116): inactive; Activity (U-87 MG): inactive
